Most compounds without a hit are left out; they make up all but 2.2% or so of the library.
PMK inhibit – S. pneumoniae PMK inhibition | purified PMK, PK/LDH-coupled NADH absorbance 340 nm | inhibition, % at 10 µM | actives 0.49% (n = 65,000);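 active = top-ranked compounds by inhibition in the single 10 µM screen, taking a fixed number of the strongest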;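 note: 0% = full reaction with DMSO carrier and 100% = background rate without enzyme reaction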
Spn MK inh – S. pneumoniae mevalonate kinase inhibition; inhibition, % at 10 µM; purified MK, PK/LDH-coupled NADH absorbance 340 nm; actives 0.48% (n = 65,000);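 active = ranked among the strongest by inhibition in the single 10 µM screen, a fixed top-ranked set picked for dose follow-up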
DPM-DC inhibit – blocks S. pneumoniae diphosphomevalonate decarboxylase. calls only at 10 µM. actives 0.49% (n = 65,000). purified DPM-DC, PK/LDH coupled NADH fluorescence;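 active = the 320 compounds with the highest percent inhibition in the single-dose primary screen, excluding strongly autofluorescent ones, cut at about 32% in these data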;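 note: kinetic rate of NADH fluorescence loss reporting ADP formed by the decarboxylase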
S1P1 ag-PAM – S1P1 (human) agonism or agonism potentiation; P21453; S1P1 CRE-bla cells, forskolin, beta-lactamase FRET, potentiator mode; S1P1 agonist co-added at EC20, 2 nM; 100% = saturating reference agonist, 0% = basal; activation, % at 9.5 µM; actives 0.57% (n = 56,000); AID 449;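 active = activation above a cutoff set at the mean activation of all tested compounds plus 3 SD, cut at about 54% in these data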;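 note: forskolin at 4 µM as EC80 and the EC20 agonist is SEW2871; 100% = SEW2871 at its EC100 plus forskolin at EC80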
Target sequence (P21453 whole entry, looked up): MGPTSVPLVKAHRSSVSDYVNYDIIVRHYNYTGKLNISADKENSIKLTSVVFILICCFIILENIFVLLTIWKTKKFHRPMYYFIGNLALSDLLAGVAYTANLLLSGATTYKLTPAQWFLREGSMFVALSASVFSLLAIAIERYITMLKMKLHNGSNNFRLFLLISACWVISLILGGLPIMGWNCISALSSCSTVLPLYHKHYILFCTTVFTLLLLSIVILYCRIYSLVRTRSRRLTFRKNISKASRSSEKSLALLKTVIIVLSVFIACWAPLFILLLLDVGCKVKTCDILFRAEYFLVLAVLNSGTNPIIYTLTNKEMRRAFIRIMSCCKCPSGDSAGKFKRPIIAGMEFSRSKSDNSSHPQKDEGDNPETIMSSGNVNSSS
Hsp90 inh – displaces geldanamycin probe from tumor Hsp90 | actives 0.35% (n = 64,000) | AID 429 | NCI-N417 lysate Hsp90, Cy3B-geldanamycin FP displacement | inhibition, % at 30 µM | P07900;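 active = inhibition above 50%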;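 note: 0% = tracer plus lysate wells and 100% = tracer alone without lysate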
S1P3 ag – activates the human S1P3 receptor. Q99500. S1P3 NFAT-BLA reporter cells, agonism, FRET ratio; relative to 1 µM S1P, basal subtracted. activation, % at 4.5 µM. actives 0.1% (n = 60,000). AID 373;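 active = activation above the screen-wide mean plus 3 SD, cut at about 4.5% in these data, passing the limit was not always enough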
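Benchmarks: high control 1 µM S1P / System: stable CHO line with human S1P3, Gα16, NFAT-BLA reporter / Dosing: single compound concentration, 4.5 µM final / Timing: 4 h compound at 37 °C, 2 h substrate at RT / Measured by: FRET β-lactamase substrate fluorescence, excitation 405 nm, 460/535 nm emission ratio, background-subtracted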
* marks the source's active call; other numbers are inactive results; i = inactive; · = no result shown; + = active, no number; [ ] = dose if it differs, or a comment.

SMILES	PMK inhibit	Spn MK inh	DPM-DC inhibit	S1P1 ag-PAM	Hsp90 inh	S1P3 ag
Cc1ccc(-n2sc3ccccc3c2=O)cc1S(=O)(=O)N1CCCCC1	20	100*	+	4	1	0
CC1SC(=NC(=O)c2ccco2)NC1=O (stereo not drawn)	26*	4	i	-6	-2	0
COc1ccc(CCNC(=O)Cn2c(=O)n(Cc3ccco3)c(=O)c3ccc(Cl)cc32)cc1OC	17	1	i	-15	-2	-1
CCN1C(=O)/C(=C2/Sc3ccc(OC)cc3N2C)SC1=Nc1cccc(O)c1	2	7	i	8	1	-2
Cc1cc(NC(=O)CN2CCN(c3ccccc3F)CC2)nc2c1c(=O)oc1ccccc12	0	15	i	4	-6	-1
O=C(NCc1cn2ccccc2n1)c1ccc(Br)o1	8	3	i	-8	-5	0
COCCn1cnnc1SCC(=O)c1ccc(S(=O)(=O)N2CCCC2)cc1	11	0	i	0	-4	0
NS(=O)(=O)c1ccc(NC(=O)CSc2nnc(-c3cnccn3)n2-c2ccccc2)cc1	4	3	i	·	-1	-2
COc1ccc(CNC(=O)c2ccc(N3CCCC3=O)cc2)cc1	13	0	i	·	-5	·
COc1ccc(CN2CCN(C(=O)c3cccs3)CC2)c(OC)c1OC	0	39	i	-13	1	-1
Nc1nc2c(s1)CCc1c-2cnn1-c1ccccc1	5	0	+	2	93*	0
Cc1cccc(CN2CCN(c3ccccn3)CC2)c1	0	48*	i	-9	0	-1
Cc1cc(C)n(-c2nc(SCC(=O)NCC3CCCO3)c3c4c(sc3n2)CCCC4)n1 (stereo not drawn)	11	3	i	-3	2	-2
Cc1occc1C(=O)NC(C)CCc1ccccc1 (stereo not drawn)	6	5	i	-2	-4	1
C=CCn1cnc2c(NCc3ccccc3)ncnc21	0	+	i	-8	-5	0
O=C(Nc1ccc(Cl)cc1)c1cc2nc(-c3ccco3)cc(C(F)(F)F)n2n1	5	8	i	4	-3	0
O=C(CCC(=O)c1ccc(F)cc1)OC1CCOC1=O (stereo not drawn)	1	9	i	1	2	-1
CC(C)=CC(=O)Nc1ccc(Br)cc1	active	14	i	25	-3	0
CCS(=O)(=O)N1CCN(Cc2ccccc2OC)CC1	18	2	i	-6	-3	0
Cc1ccc(/C(O)=C2\C(=O)C(=O)N(CC(C)O)C2c2ccc(N(C)C)cc2)cc1 (stereo not drawn)	6	7	i	-14	-3	-1
CCOc1ccccc1NC(=O)c1cnc2n(c1=O)CCS2	8	4	i	-1	-2	-1
O=C(Nc1cccc(F)c1)C1C2C=CC3(CN(CCCN4CCOCC4)C(=O)C13)O2 (stereo not drawn)	4	8	i	-5	-2	0
O=c1c(-c2ccccc2)c(O)c2cccc3c2n1CCC3	66*	43*	+	-11	-5	0
O=C1C2C3C=CC(CO)(O3)C2C(=O)N1c1ccccc1-c1ccccc1 (stereo not drawn)	5	16	i	154*	-4	-1
Cc1ccc(-n2nc3c(c2NC(=O)c2c(-c4ccccc4Cl)noc2C)CS(=O)(=O)C3)c(C)c1	25*	1	i	·	2	·
SMILES	PMK inhibit	Spn MK inh	DPM-DC inhibit	S1P1 ag-PAM	Hsp90 inh	S1P3 ag
c1ccc(N2CCN(c3cnccn3)CC2)nc1	18	7	+	·	·	·
CC1(C)Cc2nc3sc4c(=O)[nH]cnc4c3cc2CS1	8	9	+	3	-23	15
CCOC(=O)COc1ccc2nsnc2c1Cl	9	6	+	1	-1	-1
CC(C)c1ccc2oc(-c3ccc(N)cc3)nc2c1	4	14	·	54*	3	-2
COc1ccc(CNC(=O)C2CCN(S(=O)(=O)c3cccc4cccnc34)CC2)cc1	27*	2	i	-12	-2	0
COc1ncnc(OC)c1NC(=O)c1ccc(F)cc1	10	63*	i	1	-2	1
O=C(C1CCCN(Cc2cccnc2)C1)N1CCCCC1 (stereo not drawn)	5	45*	i	-6	-1	-1
O=C(COC(=O)c1ccco1)NC1CCCCC1	25*	0	i	6	0	0
CN1CCN(CCCNC(=O)C2CCN(c3nnc(-n4cccc4)s3)CC2)CC1	9	10	i	-2	-3	0
O=C(O)CN(CCN(CC(=O)O)CC(=O)O)CCN(CC(=O)O)CC(=O)O	·	·	·	·	-3	·
CCOc1cc(C(=O)Nc2ccc3c(c2)OCO3)ccc1OC(F)F	8	4	i	10	-2	0
CCOC(=O)c1sc2nc(NC(=O)C3CC3)sc2c1C	0	3	i	-13	1	1
O=C(NC1CCCCCCC1)c1ccco1	9	14	i	·	-1	1
Cc1ccc(S(=O)(=O)c2cc3c(=O)n4ccccc4nc3n(CC3CCCO3)c2=N)cc1C (stereo not drawn)	14	3	+[fluoresces]	-43	-3	0
O=C(NCc1ccccn1)C(F)(F)C(F)(F)C(=O)NCc1ccccn1	13	6	i	·	-2	0
O=c1c2ccccc2sn1-c1ccc(S(=O)(=O)N2CCCCC2)cc1	10	10	+	11	-4	0
Nc1ccc(CN2CCN(c3ccc4ccccc4n3)CC2)cc1	7	5	i	17	-5	0
COc1ccccc1CNC(=O)CCS(=O)(=O)c1ccc2c(c1)CCCN2C(C)=O	3	11	i	8	1	-1
CCn1nnc(NC(=O)c2cccc(-c3cc4ccccc4oc3=O)c2)n1	9	67*	·	15	-6	-2
CCCC(=O)Nc1ccc(N2CCN(C(=O)CCC)CC2)cc1	11	0	+	-13	-1	0
COc1ccccc1N1CCN(C2CCN(C(=O)c3cccs3)CC2)CC1	2	56*	i	11	1	-6
COc1ccc2nc(NC(=O)C3CCCN(S(=O)(=O)c4cccc5nsnc45)C3)sc2c1 (stereo not drawn)	8	7	i	11	-4	1
O=C(NCc1ccccc1)N1CCN(c2ccc(Cl)c(Cl)c2)CC1	16	1	i	100*	3	-1
Cc1ccc(C2C3=C(CC(C)(C)CC3=O)N(CCN3CCOCC3)C3=C2C(=O)CC(C)(C)C3)cc1	5	8	+	-61	-2	1
CCCN(S(=O)(=O)c1ccc(OCC)cc1)S(=O)(=O)c1cccs1	10	0	i	14	0	-1
Cc1ccc2nc(NCCO)nc(-c3ccccc3)c2c1	18	15	·	5	0	0

Source: PubChem BioAssay
